In ChEMBL document CHEMBL2010713, “Structure-activity relationship of a new series of reversible dual monoacylglycerol lipase/fatty acid amide hydrolase inhibitors” (J Med Chem, 2012):
Active and inactive are the calls of the source. The rule behind the calls is not given here.

Key:
[1] = molecular target: T1, Fatty-acid amide hydrolase 1 (Rattus norvegicus) (UniProt P97612); test: Inhibition of rat brain membrane FAAH assessed as [3H]-anandamide hydrolysis at 100 uM after 10 mins by liquid scintillation spectroscopy
T1 sequence (whole entry): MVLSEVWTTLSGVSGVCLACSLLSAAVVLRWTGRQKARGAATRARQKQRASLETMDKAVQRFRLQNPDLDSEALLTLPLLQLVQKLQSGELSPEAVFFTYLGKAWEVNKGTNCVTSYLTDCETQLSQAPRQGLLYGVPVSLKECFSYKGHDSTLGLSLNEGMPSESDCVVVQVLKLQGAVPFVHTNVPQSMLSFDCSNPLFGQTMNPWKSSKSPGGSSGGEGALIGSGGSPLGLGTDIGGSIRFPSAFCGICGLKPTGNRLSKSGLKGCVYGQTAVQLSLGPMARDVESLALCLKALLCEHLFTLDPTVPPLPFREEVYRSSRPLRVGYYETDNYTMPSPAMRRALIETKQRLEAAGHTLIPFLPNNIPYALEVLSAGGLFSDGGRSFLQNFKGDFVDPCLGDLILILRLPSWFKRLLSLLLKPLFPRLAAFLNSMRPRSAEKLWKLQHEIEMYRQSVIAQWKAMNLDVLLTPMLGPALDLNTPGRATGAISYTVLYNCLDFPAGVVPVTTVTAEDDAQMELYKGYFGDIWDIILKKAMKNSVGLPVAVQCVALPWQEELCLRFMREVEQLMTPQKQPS
Summary of the method: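 Membrane fraction of rat cerebella (100000g pellet resuspended in 50 mM sodium phosphate pH 8.0), diluted in 10 mM Tris-HCl, 1 mM EDTA, pH 7.2, for initial-rate conditions. [3H]-anandamide, ethanolamine-labelled, final 0.5 μM, with fatty acid-free BSA. Aqueous-phase tritium measured by liquid scintillation; blanks lacked enzyme; activity as percent of solvent-carrier control. Highest concentration 100 μM; 3–10 independent experiments.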

[2] = molecular target: T2, Monoglyceride lipase (Homo sapiens) (UniProt Q99685); test: Inhibition of human recombinant his-tagged MAGL expressed in Escherichia coli assessed as hydrolysis of 4-nitrophenyl acetate at 10 uM after 20 mins by microplate reader
T2 sequence (whole entry): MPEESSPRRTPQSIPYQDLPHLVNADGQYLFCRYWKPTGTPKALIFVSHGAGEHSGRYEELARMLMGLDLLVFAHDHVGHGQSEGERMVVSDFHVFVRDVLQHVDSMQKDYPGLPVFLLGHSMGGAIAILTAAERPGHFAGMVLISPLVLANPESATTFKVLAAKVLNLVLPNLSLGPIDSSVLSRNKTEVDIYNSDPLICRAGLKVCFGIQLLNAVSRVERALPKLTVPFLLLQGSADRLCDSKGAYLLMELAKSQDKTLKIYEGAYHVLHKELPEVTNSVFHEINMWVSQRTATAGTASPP

[3] = molecular target: T3, Monoglyceride lipase (Homo sapiens, UniProt Q99685); test: Inhibition of human recombinant his-tagged MAGL expressed in Escherichia coli assessed as hydrolysis of 4-nitrophenyl acetate after 20 mins by microplate reader
T3 sequence (Q99685 whole entry): T2 sequence (whole entry)

[4] = molecular target: T4, Monoglyceride lipase (Rattus norvegicus) (UniProt Q8R431); test: Inhibition of rat brain cytosolic MAGL assessed as [3H]-2-arachidonoyl glycerol hydrolysis at 100 uM after 10 mins by liquid scintillation spectroscopy
T4 sequence (whole entry): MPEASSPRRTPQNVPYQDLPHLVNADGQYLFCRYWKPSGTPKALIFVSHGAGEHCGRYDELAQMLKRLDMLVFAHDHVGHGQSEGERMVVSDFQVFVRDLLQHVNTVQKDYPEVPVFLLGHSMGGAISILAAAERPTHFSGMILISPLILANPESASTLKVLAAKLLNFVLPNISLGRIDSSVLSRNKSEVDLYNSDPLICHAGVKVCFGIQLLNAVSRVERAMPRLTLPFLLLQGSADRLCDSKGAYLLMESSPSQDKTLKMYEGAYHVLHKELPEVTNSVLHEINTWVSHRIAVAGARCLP

[5] = molecular target: T4, Monoglyceride lipase (Rattus norvegicus); test: Irreversible inhibition of rat brain cytosolic MAGL assessed as [3H]-2-arachidonoyl glycerol hydrolysis at 3 uM preincubated for 60 mins followed by […] compound treated after dilution by liquid scintillation
[6] = molecular target: T4, Monoglyceride lipase (Rattus norvegicus); test: Irreversible inhibition of rat brain cytosolic MAGL assessed as [3H]-anandamide hydrolysis at 3 uM preincubated for 60 mins followed by […] compound treated after dilution by liquid scintillation
[7] = molecular target: T4, Monoglyceride lipase (Rattus norvegicus); test: Irreversible inhibition of rat brain cytosolic MAGL assessed as [3H]-2-arachidonoyl glycerol hydrolysis at 3 uM preincubated for 60 mins measured after dilution by liquid scintillation
[8] = molecular target: T3, Monoglyceride lipase; test: Non-competitive inhibition of human recombinant MAGL assessed as 7-hydroxycoumarin level using umbelliferyl arachidonate as substrate by luminescence spectrophotometer
[9] = molecular target: T4, Monoglyceride lipase (Rattus norvegicus); test: Irreversible inhibition of rat brain cytosolic MAGL assessed as [3H]-anandamide hydrolysis at 3 uM preincubated for 60 mins measured after dilution by liquid scintillation
[10] = molecular target: T4, Monoglyceride lipase (Rattus norvegicus); test: Irreversible inhibition of rat brain cytosolic MAGL assessed as […] at 3 to 10 uM preincubated for 60 mins by liquid scintillation
[11] = molecular target: T4, Monoglyceride lipase (Rattus norvegicus); test: Irreversible inhibition of rat brain cytosolic MAGL assessed as […] at 0.1 to 1 uM preincubated for 60 mins by liquid scintillation
[12] = molecular target: Fatty-acid amide hydrolase 1 (Rattus norvegicus) (UniProt P97612); test: Inhibition of rat brain membrane FAAH assessed as [3H]-anandamide hydrolysis after 10 mins by liquid scintillation spectroscopy
[13] = molecular target: Monoglyceride lipase (Rattus norvegicus) (UniProt Q8R431); test: Inhibition of rat brain cytosolic MAGL assessed as [3H]-2-oleoylglycerol hydrolysis after 10 mins by liquid scintillation spectroscopy
[14] = molecular target: Monoglyceride lipase (Rattus norvegicus) (UniProt Q8R431); test: Inhibition of rat brain cytosolic MAGL assessed as [3H]-2-oleoylglycerol hydrolysis at 100 uM after 10 mins by liquid scintillation spectroscopy; conditions: Cytosol
[15] = molecular target: T4, Monoglyceride lipase (Rattus norvegicus); test: Irreversible inhibition of rat brain cytosolic MAGL assessed as [3H]-2-arachidonoyl glycerol hydrolysis at 0.1 uM preincubated for 60 mins by liquid scintillation
[16] = molecular target: T4, Monoglyceride lipase (Rattus norvegicus); conditions: 10 uM
[17] = molecular target: T4, Monoglyceride lipase (Rattus norvegicus); conditions: 10 uM; remark: listed apart in the source
[18] = molecular target: T4, Monoglyceride lipase (Rattus norvegicus); conditions: 10 uM; remark: listed apart in the source
[19] = molecular target: T2, Monoglyceride lipase (Homo sapiens)
[20] = molecular target: T4, Monoglyceride lipase (Rattus norvegicus); conditions: 10 uM; remark: listed apart in the source

SMILES: O=C(CCCCCc1ccc(-c2ccccc2)cc1)OC[C@H]1CO1
- Imax [1]: 91%
- inhibition [2]: 33%
- IC50 [3]: > 10 µM

SMILES: O=C(CCCCCc1ccc(-c2ccccc2)cc1)OC[C@@H]1CO1
- Imax [4]: > 95%
- Imax [1]: 92%
- inhibition [2]: 45%
- IC50 [3]: > 10 µM

SMILES: O=C(Cc1ccc(Cc2ccccc2)cc1)OC[C@H]1CO1
- inhibition [5]: inactive
- inhibition [6]: inactive
- inhibition [7]: inactive
- Ki [8]: 40 µM
- inhibition [9]: inactive
- IC50 [3]: 2.4 µM
- inhibition [10]: inactive
- inhibition [11]: inactive

SMILES: O=C(CCCCCc1ccc(-c2ccccc2)cc1)OC(CO)CO
- IC50 [3]: 7.5 µM

SMILES: O=C(Cc1ccc(Cc2ccccc2)cc1)OC(CO)CO
- IC50 [12]: 0.7 µM
- IC50 [13]: > 100 µM
- inhibition [2]: < 10%
- inhibition [14]: 49%

SMILES: CCCCC/C=C\C/C=C\C/C=C\C/C=C\CCCC(=O)OCC1CCCCO1 (stereo not given)
- IC50 [13]: 5.6 µM

SMILES: O=C(Cc1ccc(Cc2ccccc2)cc1)OC[C@@H]1CO1
- inhibition [2]: < 10%

SMILES: O=C(Oc1ccc([N+](=O)[O-])cc1)N1CCC(C(O)(c2ccc3c(c2)OCO3)c2ccc3c(c2)OCO3)CC1
- inhibition [15]: Active

SMILES: O=C(/C=C/c1ccc(-c2ccccc2)cc1)OCC1CO1 (racemic)
- Imax [4]: 73%
- IC50 [3]: 5.1 µM

SMILES: O=C(CCc1ccc(-c2ccccc2)cc1)OCC1CO1 (racemic)
- inhibition [2]: 22%
- IC50 [3]: > 10 µM

SMILES: O=C(CCCc1ccc(-c2ccccc2)cc1)OCC1CO1 (racemic)
- Imax [2]: 86%
- IC50 [3]: 1.8 µM

SMILES: O=C(CCCCc1ccc(-c2ccccc2)cc1)OCC1CO1 (racemic)
- IC50 [12]: 4.6 µM
- IC50 [13]: 2.6 µM
- Imax [1]: 87%
- IC50 [3]: 6.6 µM

SMILES: O=C(CCCCCc1ccc(-c2ccccc2)cc1)OCC1CO1 (racemic)
- Imax [1]: 89%
- inhibition [16]: Active
- inhibition [17]: Active
- IC50 [3]: 4.1 µM
- inhibition [18]: Active
- Kic [19]: 8 µM
- inhibition [10]: inactive
- inhibition [20]: Active
- inhibition [11]: inactive

SMILES: O=C(CCCCCCc1ccc(-c2ccccc2)cc1)OCC1CO1 (racemic)
- inhibition [2]: 11%
- IC50 [3]: > 10 µM

SMILES: O=C(Cc1ccc(-c2ccccc2)cc1)OCC1CCCCO1 (racemic)
- inhibition [2]: 21%
- IC50 [3]: > 10 µM

SMILES: O=C(CCc1ccc(-c2ccccc2)cc1)OCC1CCCCO1 (racemic)
- Imax [2]: 67%
- IC50 [3]: 1.6 µM

SMILES: O=C(CCCc1ccc(-c2ccccc2)cc1)OCC1CCCCO1 (racemic)
- inhibition [2]: 34%
- IC50 [3]: > 10 µM

SMILES: O=C(CCCCc1ccc(-c2ccccc2)cc1)OCC1CCCCO1 (racemic)
- IC50 [3]: 12 µM

SMILES: O=C(CCCCCc1ccc(-c2ccccc2)cc1)OCC1CCCCO1 (racemic)
- inhibition [2]: 33%
- IC50 [3]: > 10 µM

SMILES: O=C(CCCCCCc1ccc(-c2ccccc2)cc1)OCC1CCCCO1 (racemic)
- Imax [4]: 83%
- inhibition [2]: 37%
- IC50 [3]: > 10 µM

SMILES: O=C(/C=C/c1ccc(-c2ccccc2)cc1)OCC1CCCCO1 (racemic)
- inhibition [4]: 37%
- Imax [2]: 90%
- IC50 [3]: 0.76 µM

SMILES: O=C(C/C=C/c1ccc(-c2ccccc2)cc1)OCC1CCCCO1 (racemic)
- inhibition [2]: 12%
- IC50 [3]: > 10 µM

SMILES: O=C(/C=C/Cc1ccc(-c2ccccc2)cc1)OCC1CCCCO1 (racemic)
- inhibition [2]: 49%
- IC50 [3]: > 10 µM

SMILES: O=C(Cc1ccc(Cc2ccccc2)cc1)OCC1CO1 (racemic)
- IC50 [3]: 16 µM

SMILES: O=C(CCCc1ccc(Cc2ccccc2)cc1)OCC1CO1 (racemic)
- inhibition [2]: 29%
- IC50 [3]: > 10 µM

SMILES: O=C(Cc1ccc(Cc2ccccc2)cc1)OCC1CCCCO1 (racemic)
- IC50 [12]: 6.8 µM
- Imax [4]: 96%
- IC50 [13]: > 100 µM
- inhibition [2]: < 10%
- inhibition [14]: 25%

SMILES: O=C(CCCc1ccc(Cc2ccccc2)cc1)OCC1CCCCO1 (racemic)
- Imax [4]: 72%
- inhibition [2]: 14%
- IC50 [3]: > 10 µM

SMILES: O=C(CCc1ccc(Cc2ccccc2)cc1)OCC1CCCCO1 (racemic)
- inhibition [2]: < 10%

SMILES: O=C(CCc1ccc(Cc2ccccc2)cc1)OCC1CO1 (racemic)
- Imax [1]: 72%
- inhibition [2]: < 10%

SMILES: O=C(Cc1ccc(-c2ccccc2)cc1)OCC1CO1 (racemic)
- inhibition [2]: < 10%

SMILES: O=C(OCC1CCCCO1)c1ccc(CCc2ccccc2)cc1 (racemic)
- inhibition [2]: < 10%

SMILES: O=C(OCC1CO1)c1ccc(CCc2ccccc2)cc1 (racemic)
- inhibition [2]: < 10%
